Only some compounds are listed: those with a hit (about 2.4% of all), similar ones and a draw of the others.
EP2 modulator: modulates human prostaglandin E2 receptor EP2 signaling; P43116; EP2-expressing cells, cAMP HTRF FRET, PGE2 co-stimulation; induction, % at 25 µM; actives 0.83% (n = 260,000); AID 940;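 active means compounds whose cAMP rise, as percent of the full-agonist control response, exceeds 60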;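 further: rat C6 glioma line stably carrying human EP2 under a CMV promoter; the protocol text gives 20 µM as final concentration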
Target sequence (P43116 whole entry, looked up): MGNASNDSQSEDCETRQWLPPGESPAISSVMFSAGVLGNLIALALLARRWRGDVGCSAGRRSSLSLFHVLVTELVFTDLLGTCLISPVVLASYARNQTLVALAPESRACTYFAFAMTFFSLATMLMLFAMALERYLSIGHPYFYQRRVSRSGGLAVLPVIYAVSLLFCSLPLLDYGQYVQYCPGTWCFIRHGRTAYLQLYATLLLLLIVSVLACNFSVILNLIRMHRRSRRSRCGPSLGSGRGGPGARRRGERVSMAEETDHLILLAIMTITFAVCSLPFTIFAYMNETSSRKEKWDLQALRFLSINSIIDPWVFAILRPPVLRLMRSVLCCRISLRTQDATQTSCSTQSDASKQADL
bCat nuc transl: beta-catenin nuclear translocation modulation; actives 0.3% (n = 190,000); HeLa beta-catenin nuclear translocation, immunofluorescence imaging; nuclear translocation activity, % at 5 µM; AID 1665;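 active means nuclear translocation activity above 50% at 5 µM, with a well cell count of 50 or more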;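 further: per-cell ratio of nuclear to cytoplasmic median beta-catenin stain intensity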
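Test system: HeLa cells, endogenous beta-catenin; Compound: single 5 µM dose plus 0.02–20 µM confirmation series; Times: compound exposure 24 h at 37°C; Signal: fluorescence imaging of beta-catenin antibody stain plus DAPI; Read-out: % activation, nuclear-to-cytoplasmic median beta-catenin signal ratio per cell.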
MT stabilizer: microtubule stabilization, imaging screen; HeLa tubulin immunostaining HCS, 24 h; share of cells brighter than vehicle mean+2SD; % tubulin-high responders, % at 10 µM; actives 0.83% (n = 200,000); AID 2205;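 active means plate Z-score above 3 for both tubulin-high and condensed-nucleus cell shares, with cell loss under 80%, at 10 µM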;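 further: anti alpha tubulin signal scored within the nucleus-defined area of each cell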
TbHK1 inh: blocks Trypanosoma brucei hexokinase 1 activity | recombinant TbHK1, G6PDH-coupled NADH A340 | inhibition, % at 10 µM | actives 0.11% (n = 220,000);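 active means inhibition of 50% or more in the single-dose primary screen; inactive means inhibition below 50%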
Efa HMGR inh: E. faecalis class II HMG-CoA reductase inhibition; AID 1066; actives 0.41% (n = 190,000); inhibition, % at 10 µM; purified E. faecalis HMGR, NADPH absorbance 340 nm kinetic;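 active means inhibition above a set limit, the median over all tested compounds plus 3 SD, cut at about 9.5% in these data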;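 further: enzyme runs in reverse so mevalonate oxidation gives rising NADPH absorbance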
PGE2 EP2 inh: EP2 receptor (human) inhibition. AID 1422. C6 glioma cells expressing human EP2, cAMP TR-FRET; cells stimulated with saturating PGE2. inhibition, % at 25 µM. actives 0.52% (n = 260,000);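 active means percent inhibition above 40 after rounding to a whole number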;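 further: rat C6 glioma host cells with rolipram phosphodiesterase inhibitor present; the protocol text gives 20 µM as final concentration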
Hits are given with their value; n = inactive; x = not tested or not shown; ! = not active in a repeat.

SMILES	EP2 modulator	bCat nuc transl	MT stabilizer	TbHK1 inh	Efa HMGR inh	PGE2 EP2 inh
Cc1ccccc1NC(=O)CSc1nccc(=O)[nH]1	n	x	x	x	x	n
N#Cc1ccc(-c2cccs2)nc1SCc1cccnc1	n	135.1	x	n	x	n
Cc1ccc(CN(C2CCCC2)S(=O)(=O)c2ccc(S(=O)(=O)NCC3CCCO3)cc2)cc1 (stereo not given)	n	x	x	x	x	n
Cc1ccccc1N1C(=O)C2ON(c3ccccc3)C(c3cccnc3)C2C1=O (stereo not given)	n	n	n	n	n	n
COc1ccccc1N=C(C)C1=C(O)CC(c2ccccc2)CC1=O (stereo not given)	n	52	n	n	n	n
COc1ccc(N2CCN(c3oc(Cc4ccccc4)nc3C#N)CC2)cc1	n	n	29.2	n	n	n
COc1ccc(CCNc2oc(-c3cccc4ccccc34)nc2P(=O)(OC)OC)cc1OC	n	n	n	n	n	n
O=C1C(SCCO)=C(SCCO)C(=O)c2ccccc21	n	x	x	x	x	43
Cc1cc2c(=O)n(CC(=O)NC3(c4ccccc4F)CCCC3)cnc2s1	n	x	x	x	x	n
COc1ccc(N2C(=O)CC(N3CCN(S(=O)(=O)c4ccc(Cl)cc4)CC3)C2=O)cc1 (stereo not given)	n	n	n	n	9.6	n
CCOCCCNC(=O)c1ccc2c(c1)OCO2	n	x	n	n	n	n
C=C1C(=O)[C@@]23[C@H](O)C[C@@H]4C(C)(C)CC[C@H](O)[C@]4(C)[C@@H]2C[C@H](O)[C@@H]1[C@H]3O	n	x	n	n	n	n
O=C1CCCC(O)=C1C(C#Cc1ccccc1)C1=C(O)CCCC1=O	n	n	n	n	n	43
C=CCn1c(SCC(=O)Nc2ccc(F)cc2)nc2sc3c(c2c1=O)CCC3	n	x	x	x	x	n
O=C(Nc1ccc(OCC(F)(F)C(F)F)c(C(F)(F)F)c1)c1ccccc1	x	x	n	n	x	45
Nc1cc(-c2ccco2)nn(CC(=O)NC(c2ccccc2)c2ccccc2)c1=O	n	x	x	x	x	n
CC(C)(C)C(=O)/C(C#N)=C/c1cccs1	n	n	x	n	x	n
COc1ccc2c(c1OC)C(=O)O[C@@H]2[C@H]1c2c(cc3c(c2OC)OCO3)CCN1C	61!	n	n	n	n	n
O=C(c1cccc(S(=O)(=O)N2CCCC2)c1)N1CCN(c2ccccc2)CC1	n	x	17.8	n	n	n
CCOc1ccc(/C=N/OCC(=O)Nc2ccc(OCc3ccccc3)cc2)cc1OC	n	n	n	n	n	n
CCCCOC(=O)CSc1nc(N)c(C#N)c(-c2ccc(OC)cc2)c1C#N	n	n	n	n	n	n
CC1=C([N+](=O)[O-])C(c2ccc(Cl)cc2)N(C)C(=O)N1C (stereo not given)	n	x	x	x	x	n
O=C(Nc1ccc(O)cc1)c1cccc(Oc2ccc([N+](=O)[O-])cc2)c1	n	n	37	n	n	n
CCCCOCCCNC(=O)c1ccc(OC)cc1	n	x	n	n	n	n
CC(=O)N(Cc1cccs1)Cc1cc2cccc(C)c2n2nnnc12	n	x	x	x	x	n
SMILES	EP2 modulator	bCat nuc transl	MT stabilizer	TbHK1 inh	Efa HMGR inh	PGE2 EP2 inh
COc1ccc(N(C(=O)Cc2cccs2)C(C(=O)NC2CCCC2)c2ccc(F)cc2)cc1 (stereo not given)	n	x	x	x	x	n
COCCn1nnnc1C(c1cc2c(C)ccc(C)c2[nH]c1=O)N1CCC(Cc2ccccc2)CC1 (stereo not given)	n	x	x	x	x	n
CCOC(=O)CNC(=O)CNC(=O)c1ccc(OCC(C)C)cc1	n	n	n	n	n	n
COc1ccc(Cl)cc1NS(=O)(=O)c1ccc(OC)c(OC)c1	n	n	n	n	n	n
NC(N)=N/N=C/c1ccc(OCc2ccccc2Cl)cc1	n	n	n	n	n	96
COc1ccccc1CNC(=O)c1csc(Cc2ccc(Cl)cc2)n1	62	x	n	n	n	n
Cc1onc(-c2ccccc2Cl)c1C(=O)N1CCN(c2cccc(Cl)c2)CC1	n	x	20.2	n	n	n
CCOC(=O)c1sc(N/N=C/c2ccccc2)nc1C	61.5	n	n	n	9.9	n
O=C1/C(=C/c2cccs2)SC(=S)N1NS(=O)(=O)c1ccccc1	n	n	x	n	x	n
CC(C)Cn1c(=O)c(C(=O)NCc2ccccn2)c(O)c2ccccc21	61.9	n	n	n	n	n
C#CCOC(=O)Nc1cccn(Cc2c(Cl)cccc2Cl)c1=O	n	n	51.4	n	n	n
CSc1ccc2c(c1)N(CCCN(C)C)c1ccccc1S2	n	x	x	x	x	n
CC1CCc2c(sc3nc(C4CC4)n4c(SCC(=O)NCc5ccco5)nnc4c23)C1 (stereo not given)	n	x	x	x	x	n
Cc1nn(-c2ccc(F)cc2)c(Cl)c1/C=C1\C(=O)Nc2ccccc21	n	n	21.7	n	n	n
CCN(CC)S(=O)(=O)c1ccc(-c2nnc(SCC(=O)N(C)C3CCCCC3)o2)cc1	n	x	x	x	x	n
O=C(O)[C@H]1CN(C(=O)CCN2CCCC2=O)C[C@@H]1c1ccc(F)cc1	n	x	x	x	x	x
Clc1cccc(Cl)c1C(Nc1nncs1)Nc1nncs1	n	x	x	x	x	52
Cc1ccc(NC(=O)CCSc2nc(-c3ccco3)cc(C(F)(F)F)n2)c(C)c1	n	x	x	x	x	n
COCCNC(=O)c1c[nH]c2cc(C)ccc2c1=O	n	x	x	x	x	n
CN1[C@@H](C(=O)NCc2ccccn2)C[C@@H](c2ccc(F)cc2)NS1(=O)=O	n	x	x	x	x	x
Cc1cc(-c2ccccc2)nc(N(C)N)c1S(C)(=O)=O	n	n	n	n	11.0	n
C=C[C@@]1(C)CC(=O)[C@@]2(O)[C@](C)(O1)[C@@H](OC(C)=O)[C@@H](O)C1C(C)(C)CC[C@H](O)[C@@]12C (stereo not given in full)	104	x	x	x	x	n
COc1cc(C(=O)Nc2nc(-c3cccs3)cs2)cc(OC)c1OC	n	x	n	n	n	87.5
COc1ccc(CNC(=O)C2CC(c3cc(C(F)(F)F)cc(C(F)(F)F)c3)=NO2)cc1 (stereo not given)	n	n	x	n	x	n
CCc1nn(CC(=O)N2CCC(C)CC2)c(=O)c2cc3sccc3n12	n	x	x	x	x	x
SMILES	EP2 modulator	bCat nuc transl	MT stabilizer	TbHK1 inh	Efa HMGR inh	PGE2 EP2 inh
CN(Cc1ccccc1)S(=O)(=O)c1ccc(NC(=S)NC(=O)C2CCCC2)cc1	n	n	28.4	n	n	n
CC(=O)N1/C(=C/c2ccc(N(C)C)cc2)C(=O)c2ccccc21	n	n	19.5	n	n	n
CCn1nc(C(=O)N2CCc3ccccc3C2)c2ccccc2c1=O	n	n	16	n	n	n
O=C(Nc1ccc(S(=O)(=O)N2CCOCC2)cc1)c1ccc([N+](=O)[O-])o1	n	n	x	n	x	49
O=C(CSc1nc2ccccc2n1Cc1ccccc1)N1CCCCC1	n	x	x	x	x	n
CC(C)C(=O)Nc1ccc(NC(=O)c2cccs2)cc1	n	x	x	x	x	n
CCc1nn(CC(=O)N2CCCCC2C)c(=O)c2cc3ccsc3n12 (stereo not given)	n	x	x	x	x	x
Cc1c2cccc(Sc3ccccc3)c2c2c3c(cccc13)[S+](c1ccccc1)C2 (stereo not given)	n	x	x	x	x	42.2
COC(=O)/C(C)=C/CC12OC(C)(C)C3CC(C=C4C(=O)c5cc6c(c(CCC(C)(C)Cl)c5OC431)OC1(C)CCC(=C(C)C)C6C1)C2=O (stereo not given)	n	x	x	x	x	n
CC(C)COP(=O)(OCC(C)C)C(Nc1ccccc1)c1ccccc1 (stereo not given)	70	n	x	n	x	n
CCC(C)N=Cc1c(Nc2ccccc2)nc2c(C)cccn2c1=O (stereo not given)	66	n	x	n	x	n
